Ten molecules from ChEMBL document CHEMBL1156871, “Nonpeptidic tetrafluorophenoxymethyl ketone cruzain inhibitors as promising new leads for Chagas disease chemotherapy” (J Med Chem, 2010) can be followed below.

Data set [1] addresses Cruzipain (Trypanosoma cruzi) (UniProt P25779). Put plainly: Ratio of kinact to Ki for Trypanosoma cruzi cruzain.
The target is the same in data set [2]. In words: (§1) Inhibition of Trypanosoma cruzi cruzain.
A further data set has as its target Cruzipain (Trypanosoma cruzi, UniProt P25779). The data set is described as §1.
Data set [3] concerns Trypanosoma cruzi. In words: Antitrypanosomal activity against Trypanosoma cruzi Y strain infected in BESM cells assessed as reduction of parasite number after 72 hrs. The data set is classed as functional, organism-based. The method, boiled down: (§2)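 BESM cells in RPMI-1640 with 5% heat-inactivated FCS (37 °C, 5% CO2) infected with Y-strain trypomastigotes, then given fresh medium with inhibitor at 0, 0.3, 1, 3 and 10 μM for 72 h. Fixed in 4% paraformaldehyde and stained with DAPI (0.1 μg/mL), then imaged. Nuclei were sorted by size: host >150 μm², parasite 2-4 μm². The parasite/host nuclei ratio gave the IC50, and the loss of host nuclei gave cytotoxicity. Duplicate or triplicate runs averaged.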

Data set [4] is described as follows: Cytotoxicity against BEMS cells. The data set is classed as cell-based. The conditions noted are these: Bos taurus. The essentials:
as §2

Data set [5] relates to Trypanosoma cruzi. Put plainly: Antitrypanosomal activity against Trypanosoma cruzi trypomastigotes infected in C3H mouse assessed as acute chagas disease symptoms at 20 mg/kg, ip bid for 27 days. The data set is classed as functional, organism-based. Set-up: dose 20 mg/kg. The essentials: (§3)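 Female C3H mice (mean 22 g) infected ip with 1.2 × 10⁶ tissue-culture trypomastigotes. From 24 h post-infection, treated (n=5) with 20 mg/kg ip b.i.d. for 27 days in 70% DMSO:30% water, prepared daily; untreated controls n=3. Mice were sacrificed at day 77 post-infection for symptom scoring and histopathology of heart, skeletal muscle, liver, spleen and colon.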

In data set [6] the test system is Trypanosoma cruzi. In words: Antitrypanosomal activity against Trypanosoma cruzi trypomastigotes infected in C3H mouse assessed as infection in heart at 20 mg/kg, ip bid for 27 days. The data set is classed as functional, organism-based. Also noted: dose 20 mg/kg. The essentials:
as §3

Data set [7] relates to Trypanosoma cruzi. Put plainly: Antitrypanosomal activity against Trypanosoma cruzi trypomastigotes infected in C3H mouse assessed as infection in skeletal muscle at 20 mg/kg, ip bid for 27 days. The conditions noted are these: Muscle tissue. The data set is classed as functional, organism-based. Also noted: dose 20 mg/kg. The method, boiled down:
as §3

Data set [8] concerns Trypanosoma cruzi. In words: Antitrypanosomal activity against Trypanosoma cruzi trypomastigotes infected in C3H mouse assessed as infection in liver at 20 mg/kg, ip bid for 27 days. The data set is classed as functional, organism-based. Also noted: dose 20 mg/kg. The essentials: as §3
For data set [9], the system named is Trypanosoma cruzi. In words: Antitrypanosomal activity against Trypanosoma cruzi trypomastigotes infected in C3H mouse assessed as infection in spleen at 20 mg/kg, ip bid for 27 days. The data set is classed as functional, organism-based. Set-up: dose 20 mg/kg. The method, boiled down: as §3
The subject of data set [10] is Trypanosoma cruzi. In words: Antitrypanosomal activity against Trypanosoma cruzi trypomastigotes infected in C3H mouse assessed as infection in colon at 20 mg/kg, ip bid for 27 days. The class given is functional, organism-based. Also noted: dose 20 mg/kg. The essentials: as §3
Another data set has as its system Mus musculus. Put plainly: Toxicity in Trypanosoma cruzi trypomastigotes infected mouse model at 20 mg/kg, ip bid for 27 days. The conditions noted are these: in vivo, 648 h.
The test system of data set [11] is Trypanosoma cruzi. In words: Antitrypanosomal activity against Trypanosoma cruzi trypomastigotes infected mouse model assessed as chagas disease symptoms at 20 mg/kg, ip bid for 27 days measured after 77 days of post infection.

Active and inactive are the calls of the source. The calls are words filed in the database; no cut-off is given here.

Sequence of Cruzipain (Trypanosoma cruzi) (P25779 123-467 limits assumed): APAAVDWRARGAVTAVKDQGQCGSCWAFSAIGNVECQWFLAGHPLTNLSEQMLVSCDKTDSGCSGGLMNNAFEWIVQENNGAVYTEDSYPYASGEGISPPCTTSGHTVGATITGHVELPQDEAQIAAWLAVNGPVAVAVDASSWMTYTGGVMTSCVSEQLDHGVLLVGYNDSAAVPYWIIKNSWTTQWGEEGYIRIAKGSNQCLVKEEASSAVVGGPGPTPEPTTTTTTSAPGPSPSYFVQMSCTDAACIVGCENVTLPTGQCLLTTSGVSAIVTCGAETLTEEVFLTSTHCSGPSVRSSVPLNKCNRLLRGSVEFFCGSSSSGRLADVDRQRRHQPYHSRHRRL
Sequence of Cruzipain (P25779 whole entry): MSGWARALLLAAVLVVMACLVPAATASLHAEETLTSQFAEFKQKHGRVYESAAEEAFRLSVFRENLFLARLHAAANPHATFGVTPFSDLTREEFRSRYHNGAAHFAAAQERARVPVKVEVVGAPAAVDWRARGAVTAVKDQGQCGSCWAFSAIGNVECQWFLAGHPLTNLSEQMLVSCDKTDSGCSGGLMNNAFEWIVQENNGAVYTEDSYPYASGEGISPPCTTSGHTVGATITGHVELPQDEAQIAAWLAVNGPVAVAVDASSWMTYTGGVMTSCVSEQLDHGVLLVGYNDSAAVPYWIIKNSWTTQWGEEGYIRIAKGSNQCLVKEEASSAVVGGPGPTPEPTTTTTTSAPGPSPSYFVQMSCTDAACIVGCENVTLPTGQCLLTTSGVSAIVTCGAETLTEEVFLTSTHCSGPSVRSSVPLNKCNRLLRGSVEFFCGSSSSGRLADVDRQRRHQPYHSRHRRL

Usually Ki stands for the dissociation constant of the complex between target and ligand, obtained from inhibition or displacement. A low value points to tighter binding. The IC50 is the midpoint of a concentration-inhibition curve. For `CCC(C(=O)COc1c(F)c(F)cc(F)c1F)n1cc([C@](C)(CC(C)C)NCc2ccc3ncccc3c2)nn1` (some centres undefined), the Ratio in data set [1] was determined as 487000 M⁻¹ s⁻¹. The molecule further gave a Kinact in [2] of 0.048 s⁻¹. Besides, the Ki on Cruzipain worked out at 0.19 µM. Further, the IC50 in the data set on Trypanosoma cruzi [3] was 5.7 µM; in data set [4], more than 10 µM.
As to `CCCCC(C(=O)COc1c(F)c(F)cc(F)c1F)n1cc([C@](C)(CC(C)C)NCc2ccc3ncccc3c2)nn1` (some centres undefined), the Ratio in [1] came out at 657000 M⁻¹ s⁻¹. For the same molecule, the Kinact in data set [2] was 0.036 s⁻¹. The Ki on Cruzipain was found to be 0.1 µM. In addition, the figures for the IC50 (in the data set with Trypanosoma cruzi [3]; in [4]) were 3.1 µM and more than 10 µM, respectively.
The like results for `CCCCC(C(=O)COc1c(F)c(F)cc(F)c1F)n1cc([C@@](C)(NCc2ccc3ncccc3c2)C2CC2)nn1` (some centres undefined) were, in that order, 179000 M⁻¹ s⁻¹, 0.089 s⁻¹, 0.94 µM, 4.3 µM and more than 10 µM.
Turning to `CCCCC(C(=O)COc1c(F)c(F)cc(F)c1F)n1cc([C@@](C)(NCc2ccc3ncccc3c2)C(C)C)nn1` (some centres undefined), the results for the half-maximal inhibitory concentration (IC50) (with Trypanosoma cruzi [3]; in data set [4]) were 5.1 µM and more than 10 µM, respectively. The Activity result in the data set on Trypanosoma cruzi [5] and in the data set with Mus musculus was “Non-toxic” each time. Moreover, the outcome in the data set on Trypanosoma cruzi [6], in the data set on Trypanosoma cruzi [8], in the data set with Trypanosoma cruzi [9], in the data set with Trypanosoma cruzi [10] and in the data set on Trypanosoma cruzi [11] was Active. Besides, the outcome with Trypanosoma cruzi [7] was inactive.
In the case of `CC(C(=O)COc1c(F)c(F)cc(F)c1F)n1cc([C@@](C)(NCc2ccc3ncccc3c2)C(C)C)nn1` (some centres undefined), the Ratio in data set [1] is 12300 M⁻¹ s⁻¹. In data set [2], this molecule registered a Kinact of 0.043 s⁻¹. In addition, the Ki at Cruzipain came out at 6.76 µM.
Take `CCC(C(=O)COc1c(F)c(F)cc(F)c1F)n1cc([C@@](C)(NCc2ccc3ncccc3c2)C2CCC2)nn1` (mixture of isomers): the Ratio in [1] stood at 522000 M⁻¹ s⁻¹. In [2], this molecule had a Kinact of 0.096 s⁻¹. For the same molecule, the affinity on Cruzipain, expressed as Ki, was 0.35 µM. The IC50 in the data set on Trypanosoma cruzi [3] was 5.8 µM; in data set [4], more than 10 µM.
The like results for `CCC(C(=O)COc1c(F)c(F)cc(F)c1F)n1cc([C@@](C)(NCc2ccc3ncccc3c2)C(C)C)nn1` (some centres undefined) were, in that order, 124000 M⁻¹ s⁻¹, 0.066 s⁻¹, 1.04 µM, 8.3 µM and more than 10 µM.
The like results for `CCCCC(C(=O)COc1c(F)c(F)cc(F)c1F)n1cc([C@@](C)(NCc2ccc3ncccc3c2)C2CCC2)nn1` (some centres undefined) were, in that order, 680000 M⁻¹ s⁻¹, 0.047 s⁻¹, 0.13 µM, 4.1 µM and more than 10 µM.
In the case of `CCCCC(C(=O)COc1c(F)c(F)cc(F)c1F)n1cc([C@@](C)(NCc2ccc3ncccc3c2)C2CCCCC2)nn1` (some centres undefined), the Ratio in [1] is 58000 M⁻¹ s⁻¹. The same molecule yielded a Kinact in [2] of 0.037 s⁻¹. At Cruzipain, this molecule displayed a Ki of 1.22 µM.
As to `CCCCC(C(=O)COc1c(F)c(F)cc(F)c1F)n1cc([C@@](C)(NCc2ccc3ncccc3c2)C2CCCC2)nn1` (some centres undefined), on Cruzipain, the affinity, expressed as Ki, was 0.11 µM. Moreover, the IC50 was 4.2 µM with Trypanosoma cruzi [3] and 10 µM in data set [4].
